Measurements from ChEMBL document CHEMBL3612047, “Synthesis, antiproliferative activity and possible mechanism of action of novel 2-acetamidobenzamides bearing the 2-phenoxy functionality” (Bioorg Med Chem, 2015).
Active and inactive are the calls of the source. The rule behind the calls is not given here.

Key:
DU-145 = test: Growth inhibition of human DU145 cells by NCI standard protocol based method; type: functional
Outline: (§1)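 NCI full 60-cell-line panel, 5-dose assay to the NCI standard protocol. GI₅₀ is the molar concentration inhibiting 50% net cell growth. Mean graph midpoint is averaged over all lines; where the effect is not reached, the highest tested concentration is used.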

HT-29 = test: Growth inhibition of human HT-29 cells by NCI standard protocol based method; type: functional; outline: as §1
CCRF-CEM = test: Growth inhibition of human CCRF-CEM cells by NCI standard protocol based method; type: functional; outline: as §1
[1] = Cytotoxicity against human HuDe cells incubated for 72 hrs by MTT assay; type: cell-based
Outline: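 HuDe primary culture from human epidermis, seeded at 2 × 10⁴ cells/mL. Test drugs at different concentrations, or 0.1% DMSO, added 24 h after seeding, with 72 h exposure. MTT (5 mg/mL in PBS) then applied for 3 h at 37 °C. Formazan solubilized with isopropanol/triton X-100/HCl and read at 570 nm with 690 nm blank.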

MCF7 = test: Growth inhibition of human MCF7 cells by NCI standard protocol based method; type: functional; outline: as §1
UO-31 = test: Growth inhibition of human UO31 cells by NCI standard protocol based method; type: functional
Outline: (§2)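 NCI 60-cell-line screen, standard NCI protocol. Single high dose of 10⁻⁵ M first, then a 5-dose assay across the full panel. Reported as GI₅₀, TGI and LC₅₀, the molar concentrations giving 50% net growth inhibition, total growth inhibition and 50% net cell death. Where an effect was not reached, the highest tested concentration was used.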

HOP-62 = test: Growth inhibition of human HOP62 cells by NCI standard protocol based method; type: functional; outline: as §1
[2] = Growth inhibition of human RPMI8226 cells by NCI standard protocol based method; type: functional; settings: RPMI-8226; outline: as §1
[3] = Growth inhibition of human MOLT4 cells by NCI standard protocol based method; type: functional; settings: MOLT-4; outline: as §1
OVCAR-3 = test: Growth inhibition of human OVCAR3 cells by NCI standard protocol based method; type: functional; outline: as §1
[4] = Growth inhibition of human Hs578T cells by NCI standard protocol based method; type: functional; settings: Hs-578T; outline: as §1
ACHN = test: Growth inhibition of human ACHN cells by NCI standard protocol based method; type: functional; outline: as §1
IGROV-1 = test: Growth inhibition of human IGROV1 cells by NCI standard protocol based method; type: functional; outline: as §1
[5] = Growth inhibition of human NCI60 cells assessed as cell growth level at 10 uM by NCI standard protocol based method; type: functional; design: scale not given: the % may be the effect or the level left
Outline: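 NCI 60-cell-line screen (leukemia, lung, colon, melanoma, renal, ovarian, brain, breast, prostate) run to the NCI standard protocol. Single high dose of 10⁻⁵ M, read as growth percent. Mean graph midpoint is the arithmetic mean over all lines tested.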

[6] = Growth inhibition of human SF295 cells by NCI standard protocol based method; type: functional; settings: SF-295; outline: as §1
T47D = test: Growth inhibition of human T47D cells by NCI standard protocol based method; type: functional; outline: as §2
K562 [7] = test: Selectivity index, ratio of IC50 for human HuDe cells to IC50 human K562 cells
Outline: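 Index taken as the ratio of HuDe to K562 IC₅₀. For K562: about 2 × 10⁵ cells/mL, compounds added at graded concentrations, viable count by trypan blue exclusion with a hemocytometer after 24 h. For HuDe primary epidermal cells: 2 × 10⁴ cells/mL, drugs or 0.1% DMSO added 24 h after seeding, MTT read at 570 nm (690 nm blank) after 72 h.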

OVCAR-5 = test: Growth inhibition of human OVCAR5 cells by NCI standard protocol based method; type: functional; outline: as §1
NCI-H322M = test: Growth inhibition of human NCI-H322M cells by NCI standard protocol based method; type: functional; outline: as §1
SNB-19 = test: Growth inhibition of human SNB19 cells by NCI standard protocol based method; type: functional; outline: as §2
K562 [8] = test: Growth inhibition of human K562 cells at 10 uM incubated for 24 hrs by trypan blue dye exclusion assay; type: functional; settings: K562, 24 h, read-out: GI
Outline: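 K562 cells in medium with 5% FBS at 37 °C, 5% CO₂. About 2 × 10⁵ cells/mL cultured 24 h, then compound added at 10 μM. After 24 h exposure, cells counted by hemocytometer and viability scored by trypan blue exclusion, reported as percent growth inhibition.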

[9] = Growth inhibition of human HCC2998 cells by NCI standard protocol based method; type: functional; settings: HCC 2998; outline: as §1
K562 [10] = test: Growth inhibition of human K562 cells incubated for 24 hrs by trypan blue dye exclusion assay; type: functional, cell-based; settings: K562, 24 h
Outline: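 K562 cells, about 2 × 10⁵ cells/mL, precultured 24 h, then exposed 24 h to a range of compound concentrations. Viable cells counted by hemocytometer with trypan blue exclusion to derive IC₅₀.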

[11] = Growth inhibition of human HOP92 cells by NCI standard protocol based method; type: functional; settings: HOP-92; outline: as §1
SK-OV-3 = test: Growth inhibition of human SKOV3 cells by NCI standard protocol based method; type: functional; outline: as §2
NCI-H23 = test: Growth inhibition of human NCI-H23 cells by NCI standard protocol based method; type: functional; outline: as §1
K562 [12] = test: Induction of mitotic arrest in human K562 cells; type: functional, cell-based
CAKI-1 = test: Growth inhibition of human CAKI-1 cells by NCI standard protocol based method; type: functional; outline: as §1
MDA-MB-435 = test: Growth inhibition of human MDA-MB-435 cells by NCI standard protocol based method; type: functional; outline: as §1
SR = test: Growth inhibition of human SR cells by NCI standard protocol based method; type: functional; outline: as §2
U-251 = test: Growth inhibition of human U251 cells by NCI standard protocol based method; type: functional; outline: as §2
A498 = test: Growth inhibition of human A498 cells by NCI standard protocol based method; type: functional; outline: as §1
SK-MEL-28 = test: Growth inhibition of human SK-MEL-28 cells by NCI standard protocol based method; type: functional; outline: as §1
OVCAR-8 = test: Growth inhibition of human OVCAR8 cells by NCI standard protocol based method; type: functional; outline: as §1
UACC-257 = test: Growth inhibition of human UACC257 cells by NCI standard protocol based method; type: functional; outline: as §2
Tubulin (Homo sapiens) = Tubulin (Homo sapiens) (UniProt P68371+Q9H4B7+P0DPH7+P68366+Q13509+Q71U36+P04350+Q3ZCM7+P07437+P68363+Q9BQE3+Q6PEY2+Q13885+Q9BVA1+Q9BUF5); test: Inhibition of colchicine binding to tubulin (unknown origin); type: protein-complex assay
[13] = Growth inhibition of human COLO205 cells by NCI standard protocol based method; type: functional; settings: COLO 205; outline: as §1
SNB-75 = test: Growth inhibition of human SNB75 cells by NCI standard protocol based method; type: functional; outline: as §2
SW-620 = test: Growth inhibition of human SW620 cells by NCI standard protocol based method; type: functional; outline: as §2
K562 [14] = test: Growth inhibition of human K562 cells by NCI standard protocol based method; type: functional; outline: as §1
MDA-MB-231 = test: Growth inhibition of human MDA-MB-231 cells by NCI standard protocol based method; type: functional; outline: as §1
SN12C = test: Growth inhibition of human SN12C cells by NCI standard protocol based method; type: functional; outline: as §2

SMILES: NC(=O)c1cc(I)ccc1NC(=O)COc1ccccc1
- GI50 (DU-145): 444 nM
- GI50 (HT-29): 349 nM
- GI50 (CCRF-CEM): 382 nM
- IC50 [1]: 318000 nM
- GI50 (MCF7): 230 nM
- GI50 (UO-31): 2870 nM
- GI50 (HOP-62): 824 nM
- GI50 [2]: 553 nM
- GI50 [3]: 1100 nM
- GI50 (OVCAR-3): 321 nM
- GI50 [4]: 630 nM
- GI50 (ACHN): 1320 nM
- GI50 (IGROV-1): 1370 nM
- Activity [5]: 24.31%
- GI50 [6]: 223 nM
- GI50 (T47D): 556 nM
- Ratio IC50 (K562 [7]): 1987.5
- GI50 (OVCAR-5): 1680 nM
- GI50 (NCI-H322M): 705 nM
- GI50 (SNB-19): 913 nM
- inhibition of growth at 10 µM (K562 [8]): 73%
- GI50 [9]: 2950 nM
- IC50 (K562 [10]): 160 nM
- GI50 [11]: 1500 nM
- GI50 (SK-OV-3): 3170 nM
- GI50 (NCI-H23): 657 nM
- Activity (K562 [12]): Active
- GI50 (CAKI-1): 519 nM
- GI50 (MDA-MB-435): 101 nM
- GI50 (SR): 221 nM
- GI50 (U-251): 396 nM
- GI50 (A498): 1020 nM
- GI50 (SK-MEL-28): 1790 nM
- GI50 (OVCAR-8): 904 nM
- GI50 (UACC-257): 41700 nM
- inhibition (Tubulin (Homo sapiens)): inactive
- GI50 [13]: 353 nM
- GI50 (SNB-75): 215 nM
- GI50 (SW-620): 454 nM
- GI50 (K562 [14]): 161 nM
- GI50 (MDA-MB-231): 1280 nM
- GI50 (SN12C): 945 nM

SMILES: NC(=O)c1cc(Cl)ccc1NC(=O)COc1ccccc1
- GI50 (DU-145): 6010 nM
- GI50 (HT-29): 1740 nM
- GI50 (CCRF-CEM): 3070 nM
- IC50 [1]: 808000 nM
- GI50 (MCF7): 1810 nM
- GI50 (UO-31): 17500 nM
- GI50 (HOP-62): 5880 nM
- GI50 [2]: 4330 nM
- GI50 [3]: 8140 nM
- GI50 (OVCAR-3): 2300 nM
- GI50 [4]: 4650 nM
- GI50 (ACHN): 10700 nM
- GI50 (IGROV-1): 5600 nM
- Activity [5]: 46.4%
- GI50 [6]: 1960 nM
- GI50 (T47D): 6870 nM
- Ratio IC50 (K562 [7]): 621.38
- GI50 (OVCAR-5): 3860 nM
- GI50 (NCI-H322M): 7090 nM
- GI50 (SNB-19): 11700 nM
- inhibition of growth at 10 µM (K562 [8]): 87%
- GI50 [9]: 12100 nM
- IC50 (K562 [10]): 1300 nM
- GI50 [11]: 5700 nM
- GI50 (SK-OV-3): 8150 nM
- GI50 (NCI-H23): 5900 nM
- Activity (K562 [12]): Active
- GI50 (CAKI-1): 4180 nM
- GI50 (MDA-MB-435): 356 nM
- GI50 (SR): 777 nM
- GI50 (U-251): 2340 nM
- GI50 (A498): 1410 nM
- GI50 (SK-MEL-28): 6250 nM
- GI50 (OVCAR-8): 7060 nM
- inhibition (Tubulin (Homo sapiens)): inactive
- GI50 [13]: 2510 nM
- GI50 (SNB-75): 1810 nM
- GI50 (SW-620): 2580 nM
- GI50 (K562 [14]): 854 nM
- GI50 (MDA-MB-231): 9010 nM
- GI50 (SN12C): 17000 nM

SMILES: COc1ccc(NC(=O)COc2ccccc2)c(C(N)=O)c1
- GI50 (DU-145): 1870 nM
- GI50 (HT-29): 388 nM
- GI50 (CCRF-CEM): 487 nM
- IC50 [1]: 942000 nM
- GI50 (MCF7): 497 nM
- GI50 (UO-31): 8720 nM
- GI50 (HOP-62): 1010 nM
- GI50 [2]: 1170 nM
- GI50 [3]: 2000 nM
- GI50 (OVCAR-3): 375 nM
- GI50 [4]: 592 nM
- GI50 (ACHN): 2250 nM
- GI50 (IGROV-1): 4750 nM
- Activity [5]: 25.81%
- GI50 [6]: 650 nM
- Ratio IC50 (K562 [7]): 856.28
- GI50 (OVCAR-5): 5400 nM
- GI50 (NCI-H322M): 2100 nM
- GI50 (SNB-19): 3200 nM
- inhibition of growth at 10 µM (K562 [8]): 85.3%
- GI50 [9]: 2340 nM
- IC50 (K562 [10]): 1100 nM
- GI50 [11]: 414 nM
- GI50 (SK-OV-3): 2990 nM
- GI50 (NCI-H23): 1380 nM
- Activity (K562 [12]): Active
- GI50 (CAKI-1): 721 nM
- GI50 (MDA-MB-435): 121 nM
- GI50 (SR): 392 nM
- GI50 (U-251): 664 nM
- GI50 (A498): 304 nM
- GI50 (SK-MEL-28): 502 nM
- GI50 (OVCAR-8): 3130 nM
- GI50 (UACC-257): > 100000 nM
- inhibition (Tubulin (Homo sapiens)): inactive
- GI50 [13]: 487 nM
- GI50 (SNB-75): 245 nM
- GI50 (SW-620): 448 nM
- GI50 (K562 [14]): 245 nM
- GI50 (MDA-MB-231): 2030 nM
- GI50 (SN12C): 3090 nM
